From PMC3343186 (Nature, 2012)

How the values were obtained:
[1] = cited from earlier work
REV-ERBα = biological target: T1, REV-ERBα (Homo sapiens, UniProt P20393); format: cell-based; conditions: HEK293 cells, comparison with SR9011 and SR9009
T1 sequence (P20393 284-614 limits assumed): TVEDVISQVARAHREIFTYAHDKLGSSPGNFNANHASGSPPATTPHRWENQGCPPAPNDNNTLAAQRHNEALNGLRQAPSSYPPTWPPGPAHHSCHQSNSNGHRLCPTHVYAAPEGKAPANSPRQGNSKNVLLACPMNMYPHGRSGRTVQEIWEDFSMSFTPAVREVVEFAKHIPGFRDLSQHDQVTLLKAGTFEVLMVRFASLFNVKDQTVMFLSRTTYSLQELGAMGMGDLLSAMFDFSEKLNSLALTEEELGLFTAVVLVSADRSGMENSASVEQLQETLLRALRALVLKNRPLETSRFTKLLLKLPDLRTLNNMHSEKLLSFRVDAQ

C57Bl6 mice [2] = experiment: Circadian wheel running activity under constant darkness; format: in vivo; conditions: single dose 100 mg/kg i.p. at CT6
Method in brief: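 C57Bl6 mice in wheel cages were kept 7 days on 12h:12h L:D, then moved to constant darkness. After 12 days in D:D, mice received a single i.p. injection of vehicle or test compound at CT6.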

[3] = tested on: diet-induced obese C57BL6 mice; experiment: Diet-induced obese mice, 30-day treatment; format: in vivo; conditions: DIO C57Bl6 mice, 100mg/kg i.p. b.i.d., 30 days
lean C57Bl6 mice = experiment: Fasting plasma TG and Chol in lean C57Bl6 mice; format: in vivo; conditions: 100 mg/kg i.p. b.i.d., 10 days
Method in brief: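 Lean C57Bl6 mice were given 100 mg/kg i.p. twice daily at CT0 and CT12 for 10 days, then fasting plasma triglycerides and total cholesterol were measured. Mean ± s.e.m., n=6-10.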

[4] = tested on: metabolic genes in DIO mice tissues; experiment: Metabolic gene expression in liver, WAT and skeletal muscle of DIO mice; format: in vivo; conditions: 100mg/kg i.p. b.i.d., 30 days
Method in brief: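 Diet-induced obese C57BL6 mice, 20 weeks old, had 14 weeks on high-fat diet (20% carbohydrate, 60% fat) and continued on it under twice-daily i.p. dosing. Liver, WAT and skeletal muscle mRNA was quantified by QPCR, normalised to Cyclophilin b. n=6-10.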

ob/ob mice = experiment: ob/ob mice, 12-day dosing; format: in vivo; conditions: 100 mg/kg i.p. b.i.d., 12-days
Method in brief: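 Leptin-deficient ob/ob mice were dosed 100 mg/kg i.p. twice daily for 12 days. Body weight and body fat content were tracked; glucose and insulin tolerance were also assessed. Mean ± s.e.m., n=6-10.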

C57Bl6 mice [5] = experiment: Circadian locomotor activity under L:D; format: in vivo; conditions: L:D 12h:12h, single injection
Method in brief: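 Wheel-running actograms were recorded in C57Bl6 mice kept on 12:12 L:D after single i.p. injections of vehicle or test compound. The protocol was otherwise as in the constant-darkness wheel experiment. n=6-10.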

C57Bl6 mice [6] = experiment: Comprehensive laboratory animal monitoring system; format: in vivo
Method in brief: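 C57Bl6 mice in CLAMS cages were dosed 100 mg/kg i.p. twice daily at CT0 and CT12 for 10 days. Oxygen consumption (VO2) and RER were recorded across diurnal and nocturnal phases. Fat mass was measured by DEXA after the run. Mean ± s.e.m., n=6-10.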

Balb/c or C57Bl6 mice = experiment: Body weight and fat mass in lean mice on chronic dosing; format: in vivo
Method in brief: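 Balb/c mice given 100 mg/kg i.p. twice daily at CT0 and CT12 for 12 days; body weight and fat mass followed over treatment. Mean ± s.e.m., n=6-10 mice.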

[7] = tested on: core clock genes in the hypothalamus; experiment: Core clock gene expression in hypothalamus; format: in vivo, mice
SCN explants (Per2:luc) = experiment: Bioluminescence of SCN explants from Per2:luc reporter mouse; format: cell-based; conditions: 5 μM
[8] = tested on: metabolic genes in white adipose tissue (WAT); experiment: Circadian gene expression in white adipose tissue after single dose; format: in vivo, mice
Method in brief: (§1)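 Male C57BL6 mice, 8-10 weeks, housed on 12h:12h L:D or in constant darkness, received a single 100 mg/kg i.p. dose at CT0. Groups (n=6) were sacrificed at CT0, CT6, CT12 and CT18; tissue mRNA measured by real-time QPCR. Data double plotted; mean ± s.e.m.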

[9] = tested on: metabolic genes in skeletal muscle; experiment: Circadian gene expression in skeletal muscle after single dose; format: in vivo, mice; conditions: single dose 100 mg/kg i.p. at CT0
Method in brief: as §1

[10] = tested on: REV-ERB responsive genes in the liver; experiment: Expression of REV-ERB responsive genes in liver after 6-day dosing; format: in vivo, mice; conditions: various doses i.p., b.i.d., 6-days
[11] = tested on: clock and metabolic genes in the liver; experiment: Circadian gene expression in liver after single dose; format: in vivo, mice
Method in brief: as §1

[12] = C57Bl6 mice, 100mg/kg i.p. b.i.d., 10 days
[13] = D:D, 100 mg/kg i.p. single dose at CT0
[14] = single dose 100 mg/kg i.p. at CT0

In the case of CC(C)(C)OC(=O)CN(Cc1ccc(Cl)cc1)Cc1ccc([N+](=O)[O-])s1 [GSK4112], the plasma exposure [1] is given as “no plasma exposure” and the “activity in GAL4-REV-ERBα and GAL4-REV-ERBβ cotransfection assays” value (REV-ERBα) is given as “limited activity”.
For CCOC(=O)N1CCC(CN(Cc2ccc(Cl)cc2)Cc2ccc([N+](=O)[O-])s2)C1 (centres unmarked) [SR9009], the “locomotor activity during the subject dark phase” value (C57Bl6 mice [2]) was “loss of the subsequent active period”, the “decrease in plasma insulin levels (trend)” value [3] was 35% and the “decrease in plasma leptin” value [3] was 80%. For the same molecule, the “decrease in plasma total cholesterol (Chol)” value ([3]; fasting) was 47%, the “decrease in plasma triglycerides (TGs)” value ([3]; fasting) was 12% and the “reduction of plasma glucose” value ([3]; fasting) was 19%. For the same molecule, the “reduction of plasma non-esterified fatty acids (NEFA)” value ([3]; fasting) was 23%, the “decrease in proinflammatory cytokine IL-6” value ([3]; plasma) was 72% and the plasma total cholesterol (lean C57Bl6 mice) was “reduce the levels”. For the same molecule, the plasma triglycerides (lean C57Bl6 mice) was “reduce the levels”, the “Cpt1b expression in skeletal muscle” value [4] was “induced the expression” and the “Fasn expression in liver” value [4] was “significant decrease”. The “Hk1 expression in skeletal muscle” value [4] was “induced the expression”, the “Hmgcr expression in liver” value [4] was “significant decrease” and the “Pkm2 expression in skeletal muscle” value [4] was “induced the expression”. The “Ppargc1b expression in skeletal muscle” value [4] was “induced the expression”, the “Scd1 expression in liver” value [4] was “significant decrease” and the “Srebf2 expression in liver” value [4] was “significant decrease”. For the same molecule, the “Ucp3 expression in skeletal muscle” value [4] was “induced the expression”, the “expression of genes encoding enzymes involved in TG synthesis in WAT” value [4] was “decrease in expression” and the “glucose or insulin tolerance” value (ob/ob mice) was “no significant alterations”. The weight gain (ob/ob mice) was “suppressed the degree of weight gain” and the “delay in the onset of locomotor activity” value (C57Bl6 mice [5]) was 1 to 3 h.
In the case of CCCCCNC(=O)N1CCC(CN(Cc2ccc(Cl)cc2)Cc2ccc([N+](=O)[O-])s2)C1 (centres unmarked) [SR9011], the “increase in nocturnal food consumption” value (C57Bl6 mice [6]; [12]) is reported as 10%, the “increase in oxygen consumption (VO2)” value (C57Bl6 mice [6]; [12]) is reported as 5% and the “rate of food intake” value (C57Bl6 mice [6]; [12]) is reported as “no effect”. The respiratory exchange ratio (C57Bl6 mice [6]; [12]) was “no change”, the “total daily food intake” value (C57Bl6 mice [6]; [12]) was “no effect” and the decrease in movement (C57Bl6 mice [6]; C57Bl6 mice, 100mg/kg i.p. b.i.d., 10 days, x-axis beam breaks) was 15%. The “fat mass (DEXA) vs. vehicle” value (C57Bl6 mice [6]; after 10-day CLAMS experiment) was “decrease in fat mass”, the “body weight and fat mass” value (Balb/c or C57Bl6 mice; 100mg/kg, i.p., b.i.d., 12 days) was “weight loss due to decreased fat mass” and the food intake (Balb/c or C57Bl6 mice; chronic administration, data not shown) was “not affected”. The “locomotor activity during the subject dark phase” value (C57Bl6 mice [2]) was “loss of the subsequent active period”, the “circadian pattern of Rev-erbα expression in hypothalamus” value ([7]; D:D conditions) was “completely suppressed” and the “Bmal1 expression in hypothalamus” value [7, 13] was “left shift in the phase”. The “Cry2 expression in hypothalamus” value [7, 13] was “suppressed”, the “Per2 expression amplitude in hypothalamus” value [7, 13] was “enhanced” and the “circadian pattern of expression of Npas2 in hypothalamus” value [7, 13] was “completely eliminated”. The “pattern of expression of Clock in hypothalamus” value [7, 13] was “enhanced amplitude of the oscillation”, the “circadian pattern of Rev-erbα expression in hypothalamus” value ([7]; L:D conditions) was “no effect” and the “amplitude of the oscillations in SCN explants” value (SCN explants (Per2:luc)) was “suppressed the amplitude”. The “circadian oscillations in SCN explants” value (SCN explants (Per2:luc)) was “reversible inhibition of circadian oscillations”, the “period of the oscillations in SCN explants” value (SCN explants (Per2:luc)) was “no effect on the period” and the “Nocturnin (Ccrn4l) expression in adipose tissue” value ([8]; single dose) was “suppression”. The “Dgat1 expression in WAT” value [8, 14] was “suppressed”, the “Dgat 2 expression in WAT” value [8, 14] was “suppressed” and the “Hsl expression in WAT” value [8, 14] was “suppressed”. For the same molecule, the “Mgat circadian expression in WAT” value [8, 14] was “disturbed”, the “Plin1 expression in WAT” value [8, 14] was “suppressed” and the plasma total cholesterol (lean C57Bl6 mice) was “reduce the levels”. The plasma triglycerides (lean C57Bl6 mice) was “reduce the levels”, the “Cpt1b expression in skeletal muscle” value [9] was “elevated” and the “Hk1 expression in skeletal muscle” value [9] was “increase”. The “Pkm2 expression in skeletal muscle” value [9] was “increase”, the “Pppargc1b expression in skeletal muscle” value [9] was “elevated” and the “Ucp3 expression in skeletal muscle” value [9] was “elevated”. For the same molecule, the “Cyp7a1 expression in liver” value [10] was “dose-dependently suppressed”, the “Serpine1 expression in liver” value [10] was “dose-dependent suppression” and the “Nampt gene expression in the liver” value ([11]; single dose) was “suppressed the circadian rhythm”. For the same molecule, the “Nocturnin (Ccrn4l) expression in hepatic tissue” value ([11]; single dose) was “suppression”, the “Bmal1 expression in liver” value [11, 14] was “unaffected” and the “Cyp7a1 expression in liver” value [11, 14] was “decreased”. For the same molecule, the “Fasn expression in liver” value [11, 14] was “phase shifted”, the “Npas2 expression in liver” value [11, 14] was “unaffected” and the “Per2 expression pattern in liver” value [11, 14] was “altered”. For the same molecule, the “Ppargc1a circadian expression in liver” value [11, 14] was “suppressed”, the “Ppargc1b circadian expression in liver” value [11, 14] was “suppressed” and the “Scd1 expression in liver” value [11, 14] was “suppressed”. The “Srebf1 expression in liver” value [11, 14] was “suppressed”, the “Srebf2 expression in liver” value [11, 14] was “decreased” and the “Hmgcr expression in liver” value ([11]; single dose 100 mg/kg i.p. at CT0, acute model) was “unaffected”. For the same molecule, the “delay in the onset of locomotor activity” value (C57Bl6 mice [5]) was 1 to 3 h.
